Tested on: Bone
Assay: Biodistribution in LPS treated C57BL/6N mouse bone at 50 uCi/110 uL, iv administered 6 hrs before LPS challenge measured after 1 hr post drug dose
Assay type: ADME, organism-based, Bone element
Details: in vivo, in the assay text read “6 hrs after LPS challenge” for “6 hrs before LPS challenge”
Outline: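 Male C57BL/6N mice aged 6-8 weeks received E. coli O127:B8 LPS in PBS, 10 mg/kg i.v., 6 h before tracer. Tracer ~50 μCi in 10% ethanol/saline, i.v. tail vein. Sacrifice was at 5 min, 30 min, 1 h or 2 h post-injection. Organs were weighed and gamma-counted with injectate standards. Data are %ID/g, mean ± SD, n = 4.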

Drug uptake: 4.3 % ID/g
SMILES: Cc1cc(N)nc(CC(C)[18F])c1 (stereo unspecified)
